Key:
STS26T MPNST cells = experiment: Flow cytometry cell cycle analysis, STS26T; type: cell-based, human; conditions: one- or two-IC50 doses, three days
[1] = test system: silvestrol-resistant 697-R leukemic cells; experiment: Cell proliferation of MDR1-overexpressing leukemic cells, 3 days; type: cell-based; conditions: for sensitivity to MDR1 inhibition: 697-R versus 697 cells
[2] = test system: panel of MPNST, schwannoma, and meningioma cell lines; experiment: Growth-inhibitory activity compared in the cell line panel; type: cell-based; conditions: all cell lines tested
In short: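 Compounds were made up as 10-mM stocks in DMSO. Cell lines were authenticated by STR genotyping and confirmed mycoplasma-free. Proliferation was read by resazurin assay.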

ST8814 MPNST cells = experiment: Flow cytometry cell cycle analysis, ST8814; type: cell-based, human; conditions: one- or two-IC50 doses, three days
[3] = test system: parental 697 leukemic cells; experiment: Cell proliferation of parental leukemic cells, 3 days; type: cell-based; conditions: 72 h, read-out: IC50 in 697 cells
Toxicology study in dogs = type: in vivo; conditions: same protocol, same lab
[4] = cited from earlier work

Row | SMILES | G2/M fraction (STS26T MPNST cells) | sensitivity to MDR1 inhibition [1] | potency relative to silvestrol [2] | G2/M fraction (ST8814 MPNST cells) | IC50 [3] [nM] | pulmonary toxicity in dogs (Toxicology study in dogs) | oral bioavailability [4] [%] | IC50 ([1]; MDR1, 72 h, read-out: IC50 in 697-R cells) [nM]
1 | COc1ccc([C@@]23Oc4cc(OC)cc(OC)c4[C@]2(O)[C@H](O)[C@H](C(N)=O)[C@H]3c2ccccc2)cc1 [Didesmethylrocaglamide] | marked increase in the G2/M fraction | not sensitive to MDR1 inhibition | ~ 2 fold | marked increase in the G2/M fraction | 3 | – | – | –
2 | COc1ccc([C@@]23Oc4cc(OC)cc(OC)c4[C@]2(O)[C@H](O)[C@H](C(=O)N(C)C)[C@H]3c2ccccc2)cc1 [Rocaglamide] | marked increase in the G2/M fraction | not sensitive to MDR1 inhibition | – | marked increase in the G2/M fraction | 8 | did not produce adverse pulmonary findings | – | –
3 | COC(=O)[C@H]1[C@@H](O)[C@@]2(O)c3c(OC)cc(O[C@@H]4O[C@@H]([C@H](O)CO)CO[C@H]4OC)cc3O[C@@]2(c2ccc(OC)cc2)[C@@H]1c1ccccc1 [Silvestrol, reference compound] | – | – | – | – | 3.5 | massive lung damage | < 2 | 26
